Assay results as given in ChEMBL document CHEMBL1156157, “1,7-Disubstituted oxyindoles are potent and selective EP(3) receptor antagonists” (Bioorg Med Chem Lett, 2010).

Tests used:
[1] = molecular target: T1, Prostaglandin E2 receptor EP3 subtype (Homo sapiens, UniProt P43115); assay: Displacement of [3H]PGE2 from human EP3 receptor in buffer
T1 sequence (P43115 whole entry): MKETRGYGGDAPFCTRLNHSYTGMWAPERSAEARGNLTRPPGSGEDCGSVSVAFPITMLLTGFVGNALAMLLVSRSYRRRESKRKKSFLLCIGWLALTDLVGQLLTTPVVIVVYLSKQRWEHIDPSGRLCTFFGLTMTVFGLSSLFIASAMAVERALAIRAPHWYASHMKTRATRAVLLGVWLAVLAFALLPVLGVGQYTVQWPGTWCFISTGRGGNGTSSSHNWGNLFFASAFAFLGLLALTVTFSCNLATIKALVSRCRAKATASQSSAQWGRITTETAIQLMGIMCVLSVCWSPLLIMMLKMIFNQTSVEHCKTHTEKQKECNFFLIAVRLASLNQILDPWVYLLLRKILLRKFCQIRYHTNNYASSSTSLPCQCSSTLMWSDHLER

[2] = molecular target: T1, Prostaglandin E2 receptor EP3 subtype; assay: Displacement of [3H]PGE2 from human EP3 receptor in presence of 10% human serum
[3] = Metabolic stability in human liver microsomes assessed as parent compound remaining after 30 mins; format: ADME, Microsome; settings: read-out: Stability
Outline: (§1)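 Compounds incubated with liver microsomes from human, rat, mouse, dog or monkey. Read-out is percent parent compound remaining at 30 min of incubation.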

[4] = Metabolic stability in rat liver microsomes assessed as parent compound remaining after 30 mins; format: ADME, Microsome; settings: read-out: Stability; outline: as §1
[5] = species on record: Rattus norvegicus; assay: Antithrombotic activity in rat assessed as platelet aggregation; format: functional
Outline: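 Functional EP3 antagonism measured in a rat platelet aggregation assay. Values reported as EC50 in nM.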

[6] = Metabolic stability in mouse liver microsomes assessed as parent compound remaining after 30 mins; format: ADME, Microsome; settings: read-out: Stability; outline: as §1
[7] = molecular target: Cytochrome P450 3A4 (Homo sapiens, UniProt P08684); assay: Inhibition of human CYP3A4 using 7-benzyloxy-4-trifluoromethylcoumarin as substrate; format: ADME
Cytochrome P450 3A4, sequence (P08684 whole entry): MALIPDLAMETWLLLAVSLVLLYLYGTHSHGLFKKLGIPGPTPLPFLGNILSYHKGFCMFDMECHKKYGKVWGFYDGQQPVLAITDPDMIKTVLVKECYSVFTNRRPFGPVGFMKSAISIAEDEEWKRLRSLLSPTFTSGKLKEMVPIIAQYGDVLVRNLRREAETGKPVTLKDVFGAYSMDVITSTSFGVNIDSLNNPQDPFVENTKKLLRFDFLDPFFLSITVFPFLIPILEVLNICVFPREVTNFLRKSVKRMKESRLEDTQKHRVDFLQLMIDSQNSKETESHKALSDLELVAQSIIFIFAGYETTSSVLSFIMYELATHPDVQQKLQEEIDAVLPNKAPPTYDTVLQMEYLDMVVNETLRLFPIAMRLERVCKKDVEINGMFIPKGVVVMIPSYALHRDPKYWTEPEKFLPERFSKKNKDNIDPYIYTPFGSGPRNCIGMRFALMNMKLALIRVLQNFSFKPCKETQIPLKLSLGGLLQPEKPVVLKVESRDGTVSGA
Outline: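 Inhibition of human CYP3A4 with 7-benzyloxy-4-trifluoromethylcoumarin (BFC) as substrate. Values given as IC50.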

Row | Compound | IC50 [1] [nM] | IC50 [2] [nM] | remaining at 0.5 h [3] [%] | remaining at 0.5 h [4] [%] | EC50 [5] [nM] | remaining at 0.5 h [6] [%] | IC50 [5] [nM] | inhibition (INH) [7]
1 | O=C(/C=C/c1cccc2c1N(Cc1ccc3ccccc3c1)C(=O)C2)NS(=O)(=O)c1cccs1 | 23.6 |  |  |  |  |  |  | 
2 | O=C(/C=C/c1cccc2c1N(Cc1ccc3ccccc3c1)C(=O)C2)NS(=O)(=O)c1cc(F)c(F)cc1F | 0.3 | 10.2 | 73.9 | 62.5 | 1090 |  |  | 
3 | O=C(/C=C/c1cccc2c1N(Cc1ccc3ccccc3c1)C(=O)C2)NS(=O)(=O)c1ccc(F)c(F)c1 | 0.4 | 6.9 | 65.9 | 43 | 246 | 13.2 |  | 
4 | O=C(/C=C/c1cccc2c1N(Cc1ccc3ccccc3c1)C(=O)C2)NS(=O)(=O)c1ccc(Cl)c(Cl)c1 | 0.5 | 5.2 | 66.5 | 46 |  | 15.7 |  | 
5 | O=C(/C=C/c1cccc2c1N(Cc1ccc3ccccc3c1)C(=O)C2)NS(=O)(=O)c1cccc(Cl)c1 | 0.6 | 8.1 | 56.8 | 29.8 | 405 | 7.8 |  | 
6 | O=C(/C=C/c1cccc2c1N(Cc1ccc(F)c(F)c1)C(=O)C2)NS(=O)(=O)c1ccc(F)c(F)c1 | 0.9 | 47.8 |  |  |  |  |  | 
7 | O=C(/C=C/c1cccc2c1N(Cc1ccc(F)c(F)c1)C(=O)C2)NS(=O)(=O)c1cccc(Cl)c1 | 0.4 | 35.5 |  |  |  |  |  | 
8 | CC1C(=O)N(Cc2ccc(Cl)cc2Cl)c2c(/C=C/C(=O)NS(=O)(=O)c3cccc(Cl)c3)cccc21 (stereo unspecified) | 0.5 | 6.8 | 49.5 | 23.6 |  | 7.26 |  | 
9 | O=C(/C=C/c1cccc2c1N(Cc1ccc3ccccc3c1)C(=O)C2(CO)CO)NS(=O)(=O)c1ccc(F)c(F)c1 | 11.6 | 187 |  |  |  |  |  | 
10 | CC1C(=O)N(Cc2ccc3ccccc3c2)c2c(/C=C/C(=O)NS(=O)(=O)c3cccc(Cl)c3)cccc21 (stereo unspecified) | 0.4 | 2.8 | 24.8 | 13.1 |  | 5.63 |  | 
11 | CC1C(=O)N(Cc2ccc3ccccc3c2)c2c(/C=C/C(=O)NS(=O)(=O)c3ccc(Cl)c(Cl)c3)cccc21 (stereo unspecified) | 0.6 | 4.1 | 36.4 | 10.3 |  | 5.83 |  | 
12 | O=C(/C=C/c1cccc2c1N(Cc1ccc(Cl)cc1Cl)C(=O)C2=O)NS(=O)(=O)c1cc(Cl)c(Cl)s1 | 6.5 | 136 |  |  |  |  |  | 
13 | CC1C(=O)N(Cc2ccc(Cl)cc2Cl)c2c(/C=C/C(=O)NS(=O)(=O)c3cc(F)c(F)cc3F)cccc21 (stereo unspecified) | 0.5 | 4.3 | 48.4 | 22.4 |  | 4.85 |  | 
14 | O=C(/C=C/c1cccc2c1N(Cc1ccc3ccccc3c1)C(=O)C2(CO)CO)NS(=O)(=O)c1cc(Cl)c(Cl)s1 | 2.3 | 243 |  |  |  |  |  | 
15 | CC1C(=O)N(Cc2ccc(Cl)cc2Cl)c2c(/C=C/C(=O)NS(=O)(=O)c3cccs3)cccc21 (stereo unspecified) | 2.4 | 660 |  |  |  |  |  | 
16 | CC1C(=O)N(Cc2ccc(Cl)cc2Cl)c2c(/C=C/C(=O)NS(=O)(=O)c3cc(Cl)c(Cl)s3)cccc21 (stereo unspecified) | 3.4 | 23.9 |  |  | 47 |  |  | 
17 | O=C(/C=C/c1cccc2c1N(Cc1ccc3ccccc3c1)C(=O)C2=O)NS(=O)(=O)c1cccs1 | 13.7 | 260 |  |  |  |  |  | 
18 | O=C(/C=C/c1cccc2c1N(Cc1ccc(Cl)cc1Cl)C(=O)C2)NS(=O)(=O)c1cc(F)c(F)cc1F | 0.2 | 4.4 | 61.6 | 50.6 | 361 | 70.1 |  | 
19 | O=C(/C=C/c1cccc2c1N(Cc1ccc(Cl)cc1Cl)C(=O)C2)NS(=O)(=O)c1ccc(F)c(F)c1 | 0.7 | 3.3 | 54.3 | 23.5 | 137 | 39.1 |  | 
20 | O=C(/C=C/c1cccc2c1N(Cc1ccc3ccccc3c1)C(=O)C2=O)NS(=O)(=O)c1cc(Cl)c(Cl)s1 | 12.3 | 15 |  |  |  |  |  | 
21 | O=C(/C=C/c1cccc2c1N(Cc1ccc3ccccc3c1)C(=O)C2=O)NS(=O)(=O)c1ccc(F)cc1 | 1.6 | 33.9 |  |  |  |  |  | 
22 | CC1C(=O)N(Cc2ccc3ccccc3c2)c2c(/C=C/C(=O)NS(=O)(=O)c3ccc(F)c(F)c3)cccc21 (stereo unspecified) | 0.6 | 20 |  |  |  |  |  | 
23 | CC1C(=O)N(Cc2ccc3ccccc3c2)c2c(/C=C/C(=O)NS(=O)(=O)c3cc(F)c(F)cc3F)cccc21 (stereo unspecified) | 0.3 | 5.4 | 13.7 | 17.6 | 19 | 5.1 |  | 

Row | Compound | IC50 [1] [nM] | IC50 [2] [nM] | remaining at 0.5 h [3] [%] | remaining at 0.5 h [4] [%] | EC50 [5] [nM] | remaining at 0.5 h [6] [%] | IC50 [5] [nM] | inhibition (INH) [7]
24 | CC1C(=O)N(Cc2ccc(F)c(F)c2)c2c(/C=C/C(=O)NS(=O)(=O)c3cccc(Cl)c3)cccc21 (stereo unspecified) | 4 | 39 |  |  |  |  |  | 
25 | CC1C(=O)N(Cc2ccc(Cl)cc2Cl)c2c(/C=C/C(=O)NS(=O)(=O)c3ccc(Cl)c(Cl)c3)cccc21 (stereo unspecified) | 0.9 | 9.8 |  |  |  |  |  | 
26 | O=C(/C=C/c1cccc2c1N(Cc1ccc3ccccc3c1)C(=O)C2(F)F)NS(=O)(=O)c1ccc(F)cc1 | 2.7 | 27.2 |  |  |  |  | > 800 | Active
27 | O=C(/C=C/c1cccc2c1N(Cc1ccc3ccccc3c1)C(=O)C2(F)F)NS(=O)(=O)c1ccc(Cl)cc1 | 5.5 | 125 |  |  |  |  | > 800 | Active
28 | O=C(/C=C/c1cccc2c1N(Cc1ccc(F)c(F)c1)C(=O)C2)NS(=O)(=O)c1cc(F)c(F)cc1F | 0.7 | 42 |  |  |  |  |  | 
29 | O=C(/C=C/c1cccc2c1N(Cc1ccc(F)c(F)c1)C(=O)C2)NS(=O)(=O)c1cc(Cl)c(Cl)s1 | 0.4 | 55.4 |  |  |  |  |  | 
30 | CC1C(=O)N(Cc2ccc(Cl)cc2Cl)c2c(/C=C/C(=O)NS(=O)(=O)c3ccc(F)c(F)c3)cccc21 (stereo unspecified) | 0.4 | 3.3 | 64.7 | 62.1 |  | 16 |  | 
31 | O=C(/C=C/c1cccc2c1N(Cc1ccc3ccccc3c1)C(=O)C21OCCO1)NS(=O)(=O)c1cc(Cl)c(Cl)s1 | 7.9 | 82.4 |  |  |  |  |  | 
32 | O=C(/C=C/c1cccc2c1N(Cc1ccc(Cl)cc1Cl)C(=O)C2(F)F)NS(=O)(=O)c1ccc(Cl)cc1 | 1.1 | 251 |  |  |  |  | > 800 | Active
33 | O=C(/C=C/c1cccc2c1N(Cc1ccc(F)c(F)c1)C(=O)C2(F)F)NS(=O)(=O)c1ccc(F)c(F)c1 | 1.3 | 251 |  |  |  |  | > 800 | Active
34 | O=C(/C=C/c1cccc2c1N(Cc1ccc(F)c(F)c1)C(=O)C2(F)F)NS(=O)(=O)c1ccc(Cl)c(Cl)c1 | 1.3 |  |  |  |  |  | > 800 | Active
35 | O=C(/C=C/c1cccc2c1N(Cc1ccc(F)c(F)c1)C(=O)C2(F)F)NS(=O)(=O)c1cccc(Cl)c1 | 5 | 416 |  |  |  |  | > 800 | Active
36 | O=C(/C=C/c1cccc2c1N(Cc1ccc(Cl)cc1Cl)C(=O)C2)NS(=O)(=O)c1cccc(Cl)c1 | 0.5 | 9.4 | 50.4 | 21 | 290 | 33.9 |  | 
37 | O=C(/C=C/c1cccc2c1N(Cc1ccc(F)c(F)c1)C(=O)C2)NS(=O)(=O)c1ccc(Cl)c(Cl)c1 | 0.3 | 55.4 |  |  |  |  |  | 
38 | O=C(/C=C/c1cccc2c1N(Cc1ccc(F)c(F)c1)C(=O)C2(F)F)NS(=O)(=O)c1cc(Cl)c(Cl)s1 | 7.2 | 980 |  |  |  |  | > 800 | Active
39 | O=C(/C=C/c1cccc2c1N(Cc1ccc(F)c(F)c1)C(=O)C2(F)F)NS(=O)(=O)c1cc(F)c(F)cc1F | 16.5 | 721 |  |  |  |  | > 800 | Active
40 | CC1C(=O)N(Cc2ccc(F)c(F)c2)c2c(/C=C/C(=O)NS(=O)(=O)c3ccc(Cl)c(Cl)c3)cccc21 (stereo unspecified) | 0.9 | 95.8 |  |  |  |  |  | 
41 | O=C(/C=C/c1cccc2c1N(Cc1ccc3ccccc3c1)C(=O)C2=O)NS(=O)(=O)c1ccc(Cl)c(Cl)c1 | 1 | 12.7 |  |  |  |  |  | 
42 | O=C(/C=C/c1cccc2c1N(Cc1ccc(Cl)cc1Cl)C(=O)C2(F)F)NS(=O)(=O)c1ccc(F)cc1 | 0.2 | 64.7 |  |  |  |  | > 800 | Active
43 | O=C(/C=C/c1cccc2c1N(Cc1ccc3ccccc3c1)C(=O)C2=O)NS(=O)(=O)c1cc(F)c(F)cc1F | 0.6 | 17.4 |  |  |  |  |  | 
44 | O=C(/C=C/c1cccc2c1N(Cc1ccc(Cl)cc1Cl)C(=O)C2)NS(=O)(=O)c1ccc(Cl)c(Cl)c1 | 1.2 | 3.3 | 53.3 | 26.8 | 316 | 56.1 |  | 
45 | CC1C(=O)N(Cc2ccc(F)c(F)c2)c2c(/C=C/C(=O)NS(=O)(=O)c3cc(F)c(F)cc3F)cccc21 (stereo unspecified) | 1.4 | 10.7 |  |  |  |  |  | 
